# Data from ChEMBL document CHEMBL4190407, “Identification of Morpholino Thiophenes as Novel Mycobacterium tuberculosis Inhibitors, Targeting QcrB” (J Med Chem, 2018).
# The source made the active and inactive calls. The rule behind the calls is not given here.
# Assays:
# [1] = Intrinsic clearance in CD-1 mouse liver microsomes in presence of NADPH up to 30 mins by UPLC-MS/MS analysis; type: ADME, microsome; conditions: 0.5 h
# [2] = molecular target: Cytochrome bc1 complex cytochrome b subunit (Mycobacterium tuberculosis (strain ATCC 25618 / H37Rv)) (UniProt P9WP37); assay: Inhibition of QcrB in Mycobacterium tuberculosis H37Rv ATCC 25618 assessed as reduction in ATP level measured after 24 hrs by BacTiter-Glo assay
# Method in brief: (§1)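 H37Rv exposed to compounds for 24 h. Intrabacterial ATP measured by BacTiter-Glo as relative luminescence units, with growth followed by OD590. Representative of 2 independent experiments.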
# Vero [3] = assay: Cytotoxicity against African green monkey Vero cells assessed as growth inhibition measured after 2 days by CellTiter-Glo assay; type: cell-based; conditions: Chlorocebus sabaeus, 48 h
# [4] = tested on: Mycobacterium tuberculosis; assay: Antimycobacterial activity against Mycobacterium tuberculosis H37Rv ATCC 25618 after 5 days; type: functional; conditions: H37Rv ATCC 25618, 120 h
# Method in brief: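 Growth measured in Middlebrook 7H9 with 10% OADC and 0.05% Tween 80 under aerobic conditions, covering H37Rv (ATCC 25618) and QcrB mutant strains. Growth read after 5 days at 37 °C. MIC90 is the concentration giving 90% growth inhibition, obtained by curve fitting (Levenberg–Marquardt). Mean ± SD of at least two independent experiments.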
# [5] = Clearance in human liver microsomes; type: ADME, microsome
# Cytochrome P450 2D6 = Cytochrome P450 2D6 (Homo sapiens, UniProt P10635); assay: Inhibition of CYP2D6 (unknown origin); type: ADME
# Cytochrome P450 2C9 = Cytochrome P450 2C9 (Homo sapiens, UniProt P11712); assay: Inhibition of CYP2C9 (unknown origin); type: ADME
# Cytochrome P450 1A2 = molecular target: T1, Cytochrome P450 1A2 (Homo sapiens, UniProt P05177); assay: Inhibition of CYP1A2 (unknown origin); type: ADME
# T1 sequence (P05177 whole entry): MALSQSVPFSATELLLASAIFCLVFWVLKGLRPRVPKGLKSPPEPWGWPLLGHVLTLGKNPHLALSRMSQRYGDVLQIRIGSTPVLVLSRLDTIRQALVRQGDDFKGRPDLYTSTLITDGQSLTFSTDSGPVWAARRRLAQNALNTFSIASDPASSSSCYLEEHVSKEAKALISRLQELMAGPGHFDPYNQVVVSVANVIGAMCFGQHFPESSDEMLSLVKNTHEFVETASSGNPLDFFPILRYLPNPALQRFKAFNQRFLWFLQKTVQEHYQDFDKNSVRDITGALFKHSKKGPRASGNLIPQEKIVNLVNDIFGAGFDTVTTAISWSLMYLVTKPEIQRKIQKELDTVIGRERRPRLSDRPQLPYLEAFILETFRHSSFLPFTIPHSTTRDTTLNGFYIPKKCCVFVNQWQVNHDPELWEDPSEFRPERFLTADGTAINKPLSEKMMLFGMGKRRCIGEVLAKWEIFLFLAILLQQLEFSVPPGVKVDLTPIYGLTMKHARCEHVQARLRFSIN
# Cytochrome P450 2C19 = Cytochrome P450 2C19 (Homo sapiens, UniProt P33261); assay: Inhibition of CYP2C19 (unknown origin); type: ADME
# Vero [6] = assay: Cytotoxicity against African green monkey Vero cells; type: cell-based; conditions: chlorocebus sabaeus
# Mus musculus [7] = assay: AUC in C57 Black mouse at 3 mg/kg, iv administered as bolus dose by UPLC-MS/MS analysis; type: ADME, organism-based; conditions: in vivo
# [8] = molecular target: Cytochrome bc1 complex cytochrome b subunit (Mycobacterium tuberculosis (strain ATCC 25618 / H37Rv)) (UniProt P9WP37); assay: Inhibition of QcrB in Mycobacterium tuberculosis H37Rv ATCC 25618 assessed as reduction in ATP level measured up to 0.1 uM after 24 hrs by BacTiter-Glo assay; method in brief: as §1
# Mus musculus [9] = assay: Toxicity in C57BL/6 mouse infected with Mycobacterium tuberculosis H37Rv at 30 mg/kg, po for 8 consecutive days starting from day 1 post infection; type: organism-based; conditions: in vivo
# Mus musculus [10] = assay: In vivo drug metabolism in C57 Black mouse assessed as oxidation of morpholine at 3 mg/kg, iv administered as bolus dose or 10 mg/kg, po via gavage by UPLC-MS/MS analysis; type: ADME, organism-based
# Mus musculus [11] = assay: In vivo drug metabolism in C57 Black mouse assessed as de-ethylation at 3 mg/kg, iv administered as bolus dose or 10 mg/kg, po via gavage by UPLC-MS/MS analysis; type: ADME, organism-based
# Mus musculus [12] = assay: Toxicity in C57BL/6 mouse infected with Mycobacterium tuberculosis H37Rv at 100 mg/kg, po for 4 consecutive days starting from day 5 post infection; type: organism-based; conditions: in vivo
# Sequence of Cytochrome bc1 complex cytochrome b subunit (Mycobacterium tuberculosis (strain ATCC 25618 / H37Rv)) (P9WP37 whole entry, one chain of several): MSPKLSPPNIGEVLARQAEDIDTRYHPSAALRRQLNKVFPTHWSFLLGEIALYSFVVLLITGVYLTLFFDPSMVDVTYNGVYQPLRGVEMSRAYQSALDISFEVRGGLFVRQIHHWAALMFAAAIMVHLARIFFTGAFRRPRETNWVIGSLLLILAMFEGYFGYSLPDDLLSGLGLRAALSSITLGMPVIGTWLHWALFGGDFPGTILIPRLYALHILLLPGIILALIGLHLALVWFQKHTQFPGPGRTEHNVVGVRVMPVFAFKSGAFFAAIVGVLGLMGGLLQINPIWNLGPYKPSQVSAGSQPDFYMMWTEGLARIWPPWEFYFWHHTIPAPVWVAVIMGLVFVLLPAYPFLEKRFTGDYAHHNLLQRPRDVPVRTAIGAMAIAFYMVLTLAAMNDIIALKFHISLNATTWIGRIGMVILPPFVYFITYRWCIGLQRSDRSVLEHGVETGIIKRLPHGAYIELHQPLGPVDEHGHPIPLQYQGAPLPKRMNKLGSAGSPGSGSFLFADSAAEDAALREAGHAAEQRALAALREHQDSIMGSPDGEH
# Sequence of Cytochrome P450 2D6 (P10635 whole entry): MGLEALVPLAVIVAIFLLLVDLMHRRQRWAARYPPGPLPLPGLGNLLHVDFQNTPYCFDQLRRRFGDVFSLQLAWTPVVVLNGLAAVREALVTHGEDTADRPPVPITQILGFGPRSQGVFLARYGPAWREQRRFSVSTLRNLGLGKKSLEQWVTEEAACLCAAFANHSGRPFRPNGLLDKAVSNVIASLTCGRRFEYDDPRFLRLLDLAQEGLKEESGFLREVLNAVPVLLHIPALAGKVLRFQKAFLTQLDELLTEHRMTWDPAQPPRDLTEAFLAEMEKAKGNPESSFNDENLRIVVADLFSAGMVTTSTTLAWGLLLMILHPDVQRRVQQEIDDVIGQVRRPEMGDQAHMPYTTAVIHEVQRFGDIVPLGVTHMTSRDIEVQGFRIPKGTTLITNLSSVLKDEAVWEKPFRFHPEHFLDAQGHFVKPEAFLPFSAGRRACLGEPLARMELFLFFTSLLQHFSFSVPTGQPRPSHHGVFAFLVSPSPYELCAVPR
# Sequence of Cytochrome P450 2C19 (P33261 whole entry): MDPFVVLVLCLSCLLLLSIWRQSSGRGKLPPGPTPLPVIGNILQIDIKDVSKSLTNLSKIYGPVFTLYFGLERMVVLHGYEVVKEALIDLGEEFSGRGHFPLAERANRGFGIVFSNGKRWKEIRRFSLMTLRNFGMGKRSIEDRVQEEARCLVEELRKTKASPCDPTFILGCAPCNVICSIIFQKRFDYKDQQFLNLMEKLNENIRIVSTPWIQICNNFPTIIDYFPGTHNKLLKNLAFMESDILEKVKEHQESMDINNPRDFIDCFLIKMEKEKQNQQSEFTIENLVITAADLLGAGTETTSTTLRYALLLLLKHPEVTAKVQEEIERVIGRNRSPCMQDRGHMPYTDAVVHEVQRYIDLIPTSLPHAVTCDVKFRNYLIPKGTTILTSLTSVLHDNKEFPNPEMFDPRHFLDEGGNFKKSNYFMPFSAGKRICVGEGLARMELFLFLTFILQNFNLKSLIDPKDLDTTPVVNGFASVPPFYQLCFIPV
# Sequence of Cytochrome P450 2C9 (P11712 whole entry): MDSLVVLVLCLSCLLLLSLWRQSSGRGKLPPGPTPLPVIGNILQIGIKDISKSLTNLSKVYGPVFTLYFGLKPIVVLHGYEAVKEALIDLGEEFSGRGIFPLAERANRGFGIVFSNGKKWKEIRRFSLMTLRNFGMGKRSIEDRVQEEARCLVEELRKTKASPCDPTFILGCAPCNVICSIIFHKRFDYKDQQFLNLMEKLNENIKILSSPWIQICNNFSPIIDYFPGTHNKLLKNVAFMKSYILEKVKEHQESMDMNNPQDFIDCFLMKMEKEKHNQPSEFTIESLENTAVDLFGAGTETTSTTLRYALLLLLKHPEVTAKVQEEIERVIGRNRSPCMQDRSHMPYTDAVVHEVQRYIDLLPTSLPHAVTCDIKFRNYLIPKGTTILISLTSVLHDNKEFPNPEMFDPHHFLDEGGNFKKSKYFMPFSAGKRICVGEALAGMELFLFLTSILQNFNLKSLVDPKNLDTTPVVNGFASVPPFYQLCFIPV
compound,measurement,setting,value
NC(=O)c1sc(N2CCOCC2)cc1OCCc1cccc(F)c1,intrinsic clearance,[1],18 mL/min/g
same,inhibition,[2],Dose-dependent effect
COc1ccccc1CCOc1cc(N2CCOCC2)sc1C(N)=O,intrinsic clearance,[1],26 mL/min/g
CON(C)C(=O)c1sc(N2CCOCC2)cc1OCCc1ccccc1,IC50,Vero [3],78 µM
NC(=O)c1sc(N2CCOCC2)cc1OCCc1ccccc1,MIC90,[4],0.72 to 0.8 µM
same,CLH,[5],3.5 mL/min/g
same,INH,Cytochrome P450 2D6,5 µM
same,INH,Cytochrome P450 2C9,5.1 µM
same,INH,Cytochrome P450 1A2,< 5 µM
same,INH,Cytochrome P450 2C19,5.9 µM
same,Activity,Vero [6],> 100 µM
same,AUC,Mus musculus [7],29000 ng·min/mL
same,inhibition,[2],Dose-dependent effect
CNC(=O)c1sc(N2CC3CC2CO3)cc1OCCc1ccccc1 (stereo not drawn),intrinsic clearance,[1],13 mL/min/g
NC(=O)c1sc(CN2CCOCC2)cc1OCCc1ccccc1,intrinsic clearance,[1],3 mL/min/g
COc1ccc(CCOc2cc(N3CCOCC3)sc2C(N)=O)cc1,MIC90,[4],0.6 to 0.63 µM
CO[C@H]1/C=C/O[C@@]2(C)Oc3c(C)c(O)c4c(O)c(c(/C=N/N5CCN(C)CC5)c(O)c4c3C2=O)NC(=O)/C(C)=C\C=C\[C@H](C)[C@H](O)[C@@H](C)[C@@H](O)[C@@H](C)[C@H](OC(C)=O)[C@@H]1C,inhibition,[8],Active
NC(=O)c1sc(N2CCOCC2)cc1CCCc1ccc(F)cc1,MIC90,[4],0.9 µM
same,IC50,Vero [3],> 100 µM
same,intrinsic clearance,[1],13 mL/min/g
NC(=O)c1ccc(N2CCOCC2)cc1OCCc1ccccc1,intrinsic clearance,[1],12 mL/min/g
O=C(NO)c1sc(N2CCOCC2)cc1OCCc1ccccc1,intrinsic clearance,[1],6 mL/min/g
NC(O)C1SC(N2CCOCC2)CC1OCC(F)(F)C1CCCCC1 (stereo not drawn),MIC90,[4],> 20 µM
same,IC50,Vero [3],95 µM
same,intrinsic clearance,[1],19 mL/min/g
CC1(COc2cc(N3CCOCC3)sc2C(N)=O)COC1,AUC,Mus musculus [7],980000 ng·min/mL
CNC(=O)c1sc(N2CCOCC2)cc1OCCc1ccccc1,intrinsic clearance,[1],36 mL/min/g
same,inhibition,[2],Dose-dependent effect
CCOC(=O)NC(=O)c1sc(N2CCOCC2)cc1OCCc1ccccc1,intrinsic clearance,[1],1 mL/min/g
COCCN(C)c1cc(OCCc2ccccc2)c(C(N)=O)s1,MIC90,[4],> 20 µM
same,IC50,Vero [3],> 100 µM
same,intrinsic clearance,[1],28 mL/min/g
NC(=O)c1sc(N2CCOCC2=O)cc1OCCc1ccccc1,intrinsic clearance,[1],7 mL/min/g
CCc1nc2ccc(Cl)cn2c1C(=O)NCc1ccc(N2CCC(c3ccc(OC(F)(F)F)cc3)CC2)cc1,inhibition,[8],Active
NC(=O)c1sc(N2CCOCC2)cc1OCCN1CCOCC1,intrinsic clearance,[1],0.9 mL/min/g
COC(=O)c1sc(N2CCOCC2)cc1OCCc1ccccc1,intrinsic clearance,[1],50 mL/min/g
COc1c(N2C[C@@H]3CCCN[C@@H]3C2)c(F)cc2c(=O)c(C(=O)O)cn(C3CC3)c12 [MOXIFLOXACIN],Activity,Mus musculus [9],Non-Toxic
NC(=O)c1sc(N2CCOCC2)cc1OCCc1ccc(OC(F)(F)F)cc1,MIC90,[4],0.2 to 0.24 µM
same,Drug metabolism,Mus musculus [10],Metabolite_Detected
same,Drug metabolism,Mus musculus [11],Metabolite_Detected
same,Activity,Mus musculus [12],Non-Toxic
same,inhibition,[2],Dose-dependent effect
COc1cccc(CCOc2cc(N3CCOCC3)sc2C(N)=O)c1,intrinsic clearance,[1],10 mL/min/g
NC(=O)c1sc(-n2nccn2)cc1OCCc1ccccc1,intrinsic clearance,[1],30 mL/min/g
NC(=O)c1sc(N2CCOCC2)cc1OCc1ccccc1,intrinsic clearance,[1],14 mL/min/g
CC1COCCN1c1cc(OCCc2ccccc2)c(C(N)=O)s1 (stereo not drawn),MIC90,[4],> 20 µM
same,IC50,Vero [3],77 µM
same,intrinsic clearance,[1],11 mL/min/g
